Screens (PubChem)
mIAP activ – mouse IAP activation. muIAP, CDP-Star luminescence, 30 min; active compounds read high; 1 = vehicle-only enzyme signal, 0 = enzyme-free wells. activation factor at 10 µM. 330,000 tested, 0.24% active;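 active = activation factor of at least 2 at 20 µM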
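Assay system: mouse IAP enzyme / Compound: DMSO-dissolved test compounds / Timing: 30 min, room temperature / Measured by: luminescence from enzymatic CDP-Star hydrolysis / Control set: DMSO-only wells, enzyme-free buffer wells as negative control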
mIAP inh – mouse IAP inhibition; purified mouse IAP, CDP-Star luminescence, 30 min; inhibition, % at 10 µM; 330,000 tested, 0.2% active;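 active = inhibition of at least 40% at 10 µM in the primary screen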;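 note: plate controls were DMSO with enzyme for no effect and no enzyme wells for full effect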
hIAP activ – increases human intestinal alkaline phosphatase activity; activation factor at 10 µM; P09923; 330,000 tested, 0.16% active; purified human IAP, CDP-Star luminescence, 30 min; active compounds read high; 1 = vehicle-only enzyme, 0 = enzyme-free background;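 active = activation factor of the enzyme at least 2-fold when tested at 20 µM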
Target sequence (P09923 whole entry, looked up): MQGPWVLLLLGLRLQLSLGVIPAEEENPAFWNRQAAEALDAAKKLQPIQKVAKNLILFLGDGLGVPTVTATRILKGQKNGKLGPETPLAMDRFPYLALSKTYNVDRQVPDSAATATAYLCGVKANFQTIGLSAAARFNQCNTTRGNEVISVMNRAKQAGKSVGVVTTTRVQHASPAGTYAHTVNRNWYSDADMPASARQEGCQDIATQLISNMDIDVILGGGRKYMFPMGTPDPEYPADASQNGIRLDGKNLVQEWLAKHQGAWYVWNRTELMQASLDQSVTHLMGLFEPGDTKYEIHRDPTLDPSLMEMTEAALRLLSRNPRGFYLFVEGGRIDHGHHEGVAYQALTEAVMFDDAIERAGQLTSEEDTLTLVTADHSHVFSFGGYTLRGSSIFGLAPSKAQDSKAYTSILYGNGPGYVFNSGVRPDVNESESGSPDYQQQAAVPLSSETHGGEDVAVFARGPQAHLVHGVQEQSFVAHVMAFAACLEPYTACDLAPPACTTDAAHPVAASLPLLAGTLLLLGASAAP
bIAP activator – increases bovine intestinal alkaline phosphatase activity; purified bovine IAP, CDP-star luminescence, 30 min; active compounds read high; fold of DMSO-control signal, blank-subtracted; activation factor at 20 µM; 200,000 tested, 0.17% active; AID 1016;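 active = activation factor of 2 or more at 20 µM, a signal rise over negative controls twice the positive control's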
hIAP inh – blocks human intestinal alkaline phosphatase; purified IAP, CDP-Star luminescence, 30 min; AID 2544; 330,000 tested, 0.12% active; P09923; inhibition, % at 10 µM;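 active = inhibition reaching a set limit with compound at 10 µM in the primary screen, cut at about 35% in these data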;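 note: plate controls were DMSO wells with enzyme for no effect and no-enzyme buffer wells for full effect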
bIAP inhibitor – blocks bovine intestinal alkaline phosphatase activity | purified bovine IAP, CDP-star luminescence, 30 min | inhibition, % at 20 µM | 190,000 tested, under 10 active | AID 1019;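 active = over 50% inhibition of intestinal alkaline phosphatase at 20 µM in the single-dose screen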
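System: purified bovine intestinal alkaline phosphatase (IAP) enzyme; Input: IAP diluted 1/65,000,000 in the well; Measured by: CDP-star luminescence signal; Compound dosing: 20 µM single dose; Incubation: 30 min reaction at room temperature.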
An asterisk follows results filed as active; x = no result given. Rows were chosen to be rich in hits. Some 0.77% of all compounds tested hit in one or more screens of this group.

SMILES	mIAP activ	mIAP inh	hIAP activ	bIAP activator	hIAP inh	bIAP inhibitor
COc1cccc(NC(=O)Nc2ccc(CC(=O)O)cc2)c1	0.92	8	1	1	-1	-4
COc1ccc(-c2nn(-c3ccccc3)cc2C(=O)NCCCn2ccnc2)cc1	1.5	-46	0.91	2.3*	9	-125
Cc1ccccc1NC(=O)CSc1nnc(C)c2ccccc12	0.93	7	1.1	x	-7	x
CC(=O)c1cccc(NC(=O)C2CCCN(S(=O)(=O)c3ccc(F)cc3)C2)c1 (centres undefined)	1	-3	1.1	0.9	-14	13
COc1cc(/C=C(\C#N)C(=O)Nc2cccc3ncccc23)ccc1O	0.94	6	0.57	1.1	42*	-8
COc1ccccc1NC(=S)NCc1ccccc1	0.97	3	1.1	x	-5	x
O=C1c2ccccc2C(=O)C1c1ccc(O)cc1	0.92	8	1.3	0.9	-30	9
CCOC(=O)/C(C#N)=C/C=C1\C=Cc2ccccc2N1CC	0.56	44*	0.69	1	31	-2
CC(C)NC(=O)Nc1ccc2c(c1)C(=O)N([C@H](C)CO)C[C@H](C)[C@@H](CN(C)C(=O)Nc1ccc(C(F)(F)F)cc1)O2	2.3*	-132	1.1	x	-10	x
COCCn1nnnc1C(c1cc2c(C)cc(C)cc2[nH]c1=O)N1CCCCCC1 (centres undefined)	0.87	13	0.73	1.1	27	-11
O=C(COC(=O)CCNS(=O)(=O)c1cccs1)Nc1ccccc1	1	-5	0.91	x	9	x
O=C(Nc1cccc(Cl)c1)C1C2CCC3C(CCC21)C3(Cl)Cl (centres undefined)	2.9*	-188	0.9	0.9	10	14
COC(=O)CCC(=O)Nc1ccc(Cl)c(Cl)c1	0.97	3	0.92	0.8	8	16
O=C(CCC1CCCCC1)Nc1ncn[nH]1	1.2	-21	1	2.3*	-2	-128
C[C@H](CO)N1C[C@H](C)[C@H](CN(C)S(=O)(=O)c2ccccc2)Oc2ccc(NC(=O)NC3CCCCC3)cc2CC1=O	2.7*	-171	1	x	0	x
Cc1nc2cc(NC(=O)NCc3ccc4c(c3)OCO4)ccc2o1	1	-5	0.96	0.8	4	16
O=C(COC(=O)c1cc[n+]([O-])cc1)Nc1ccc([N+](=O)[O-])cc1	0.97	2	0.96	0.9	4	7
Cc1c(Cl)cccc1NC(=S)NCc1ccccc1Cl	2.7*	-169	1	1.1	-1	-6
CCc1cc(C(=O)Nc2ccc(S(=O)(=O)NC3=NCCCCC3)cc2)sc1C	1.1	-14	0.91	x	9	x
O=C(N/N=C/c1ccc(-c2ccccc2[N+](=O)[O-])o1)c1cncc(Br)c1	0.8	20	1	3.7*	-4	-268
O=C(Nc1ccccc1)Nc1ccc(C(=O)N2CCOCC2)cc1	1	-1	1.1	1.1	-5	-12
S=C(NCCc1ccc(Cl)cc1)Nc1ccc(Cl)cc1Cl	2.3*	-133	0.94	1	6	-1
CCN(CC(=O)Nc1c(F)cccc1F)C(=O)CCN1C(=O)C2CCCCC2C1=O (centres undefined)	0.96	4	1.2	x	-15	x
COc1ccc(-c2nn(-c3ccccc3C)cc2CNCCc2cnc[nH]2)cc1F	1	-3	1.5	2.3*	-50	-129
COc1ccc(S(=O)(=O)/N=C2/NC(=O)/C(=C/c3ccco3)S2)cc1	0.43	57*	1.1	1.1	-8	-5
SMILES	mIAP activ	mIAP inh	hIAP activ	bIAP activator	hIAP inh	bIAP inhibitor
C[C@H](CO)N1C[C@H](C)[C@H](CN(C)S(=O)(=O)c2cccs2)Oc2ccc(NC(=O)Nc3ccc4c(c3)OCO4)cc2CC1=O	2.3*	-129	1	x	-2	x
CCC1=C(OC(=O)N(CC)CC)N2C(=O)OC(=NCCc3c[nH]c4ccccc34)[C@]2(Cc2ccccc2)[C@H]2C1=CC[C@H]1C(=O)N(C)C(=O)[C@H]12	0.84	16	1.2	x	-19	x
COCCNC(=O)/C=C/c1c(Cl)cccc1Cl	0.95	5	0.65	0.9	35*	7
Cc1cc(C(=O)OCC(=O)Nc2ccccc2[N+](=O)[O-])c2ccccc2n1	1	-4	0.85	2.1*	15	-108
Cc1cccc(/C(N)=N/OC(=O)c2cccc3ccccc23)c1	0.93	7	0.6	x	40*	x
CC(C)Cn1c(N)c(C(=O)COC(=O)c2nccnc2N)c(=O)n(C)c1=O	0.52	48*	1.1	x	-14	x
CC(C)(C)n1nnnc1CN1C2CCC1CC(NC(=O)Nc1ccccc1)C2 (centres undefined)	1	-2	1.1	2.2*	-8	-121
Cc1ccc(N(CC(=O)NC(C)(C)C)C(=O)CNC(=O)c2cccs2)cc1C	0.99	1	1.1	0.9	-12	5
CCN(CC)CC(=O)N1c2ccccc2CCc2ccc(NC(=O)c3cc(OC)c(OC)c(OC)c3)cc21	1.2	-16	1.1	x	-14	x
CCC(C)N(C(=O)Cn1nnc2ccccc21)C(C(=O)Nc1ccc(F)cc1)c1cccc(OC)c1 (centres undefined)	2.3*	-131	1.2	1.3	-16	-30
CCn1c2ccccc2c2cc(NC(=O)C3CCN(S(=O)(=O)c4cccs4)CC3)ccc21	3*	-196	1.1	1.3	-14	-33
COc1cccc(CC(NC(C)=O)C(=O)NC2CCN(C(=O)NCc3ccccc3)CC2)c1 (centres undefined)	1.1	-8	1.1	x	-12	x
CN1CCc2c(sc(NC(=O)C3CCCCC3)c2C(N)=O)C1	1.3	-34	0.97	x	3	x
COc1ccc(NC(=O)Nc2ccc3c(c2)C(=O)N([C@H](C)CO)C[C@H](C)[C@@H](CN(C)S(=O)(=O)c2ccccc2)O3)cc1	3.3*	-231	0.92	x	8	x
COc1cc(NC(=O)C(=O)NNC(=O)C2CCCCC2)c(OC)cc1Cl	0.96	4	1.2	0.9	-18	8
O=C(Nc1ccc(F)cc1)Nc1csc2ccccc12	2.3*	-132	1.2	x	-24	x
Cc1cccc(C2=NN(c3ccccc3)[C@H](CO)[C@H]2c2ccc(Cl)cc2)c1	2*	-101	x	x	x	x
O=C(NCCSCc1ccco1)Nc1cc(Cl)cc(Cl)c1	2.4*	-136	1.2	x	-15	x
CC(=O)Nc1ccc(C=NNc2ccc([N+](=O)[O-])cc2S(=O)(=O)Nc2ccccc2C(=O)O)cc1	0.68	32	0.89	x	11	x
CC(O)c1cccc(NC(=O)CCC(=O)O)c1 (centres undefined)	1.1	-9	0.84	0.9	16	10
O=C(COc1cccnc1[N+](=O)[O-])Nc1ccc(Cl)c(S(=O)(=O)N2CCOCC2)c1	0.97	2	0.9	x	10	x
COc1cccc(C(C)NC(=S)NCc2ccc(Cl)cc2)c1 (centres undefined)	2.5*	-148	1.2	0.8	-22	23
COc1ccccc1-c1cc(C(=O)N2CCOCC2)no1	0.99	0	0.86	x	14	x
